Test results reported in the EternaBench riboswitch data.

System: MS2 coat protein
Assay: apparent Kd, MS2 coat protein; higher = weaker binding; RNA-MaP array; FMN 200 µM where present
Procedure, shortened: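 Two titrations, one without ligand and one with constant ligand, were run with SNAP-549-labelled MS2 coat protein from 0.7 or 1.5 nM, doubling to 3 µM. The targets were designs transcribed by stalled E. coli RNA polymerase on Illumina sequencing-chip clusters, in 100 mM Tris-HCl pH 7.5, 80 mM KCl, 4 mM MgCl2, BSA, DTT, yeast tRNA and Tween-20. The apparent Kd is the median of filtered per-cluster binding-curve fits, with green signal normalised to red-channel RNA signal and control-cluster median Fmax.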

[1] = designed as: ON switch for flavin mononucleotide, no ligand
[2] = ligand present: flavin mononucleotide, designed as: ON switch for flavin mononucleotide
[3] = designed as: OFF switch for flavin mononucleotide, no ligand
[4] = ligand present: flavin mononucleotide, designed as: OFF switch for flavin mononucleotide

Sequence	apparent Kd [1] [nM]	apparent Kd [2] [nM]	apparent Kd [3] [nM]	apparent Kd [4] [nM]
CAUGCCUGCACAGGAUAUCAUACAUGAGGAUCACCCAUGUCUAACAACACAUGAGAAGGGUGCAUGCCUGGGCGAAGUUUUGUG	24.3	6.22		
CAUGGGACUUCCUCGCGGAACAUGAGGAUCACCCAUGUUGCGGAGGAUAUACUUCGGCGCUCCGAGUAGAAGGCUGCAGAUCCC			24.4	33.1
CAUGUCCUCACAGGAUAUGCUGGACUUUGUCCAGCAGAAGGGUGAACAUGAGGAUCACCCAUGUAGUGGACAUGUAUAUUUAAU	543	276		
CAUUAACUACAAUUACAUGAGGAUCACCCAUGUUUUGGGAUGCAGGAUAUGUGGUAUAUUAAUUAACAGAAGGGCAAUAAUUUU	41.5	36.7		
CAUUAAUUGAUUAUUGUAUUUAUACAGGAUAUGUAACAUGAGGAUCACCCAUGUAUACAUGGGAAACAGAAGGGUAUAUAAAGA			33.7	29.9
CAUUAUUAUCGAGGAUAUCCUAUUGAAAUUCUGGGAGAAGGCGGACUCAACAUGAGGAUCACCCAUGUGGGACGGAUGCUAGGA			18.5	15.4
CCAACUGGAGGAUAUGCAGCGGCGGUCUCUUGGUUUGCAUUACAUGAGGAUCACCCAUGUAGAAGGCCGGUUGU			117	201
CCACGACCGGAGAAGGCAGUUUGUGGGCCUGUUCCUGUCGGAUACAUGAGGAUCACCCAUGUACCUGAGGAUAUCUGGUCGUAG			4.99	5.57
CCACGUCACAUCUACAUGAGGAUCACCCAUGUCAAAAGACAUGAGGAUAUGCAUCCUAAUUGGAUGCAGAAGGCAUGGACGUGG	972	69.7		
CCACGUCACAUGAACAUGAGGAUCACCCAUGUAAAUUCUCAUGAGGAUAUGGAUCCUAAUUGGAUCCAGAAGGCAUGGACGUGG	842	348		
CCACGUCACAUUAACAUGAGGAUCACCCAUGUCUCUUGACAUGAGGAUAUGGAUCCUAAUUGGAUCCAGAAGGCAUGGACGUGG	1370	99.8		
CCACUGUCAGGAUAUCGUGCAUAAACGUUUACAUUUAUGUGCGAGAAGGGACAUGAGGAUCACCCAUGUAAACG			314	515
CCAGCAACAUGAGGAUCACCCAUGUAGGAUAUCGCUAUUGUAAUCAUGAAACAUGAUUACAAUAGCGAGAAGGACAUAUGCUGG			6.31	10.1
CCAGGCAGUGUGAGGAUAUGCUGGUCCUUGGAUCAGCAGAAGGCACAUGAGGAUCACCCAUGUGAAGAGCUUGG			23.9	115
CCAUAAAAGAUCCAUUUUUACAACAUGAGGAUCACCCAUGUGCAGGAUAUCGUGAAAGUAAAAUACGAGAAGGGCAAGAACUGC			106	130
CCAUAGUACAAUUUAGAUCUACAUGAGGAUCACCCAUGUACUGAGGAUAUCAGCUCGAAUAGAGCUGAGAAGGCAGAAUUAAUU	132	59.2		
CCAUGCGGAUGAGGAUAUUCAUCCAUGAGGAUAGAAGAAGGCAUACAUGAGGAUCACCCAUGUAUACACAUGAGGAUCCCUUAC			128	178
CCAUGCGGAUGAGGAUAUUCAUUUAUGAGGAUAGAAGAAGGCAUACAUGAGGAUCACCCAUGUAUACGCAUGAGGAUCCCUUAC			34.2	27.2
CCAUGGAAUGUAGGAUAUGUCUGACAAAGUCAGACAGAAGGACAUGAGGAUCACCCAUGUAGGAAACAACCACAUAAACCAUGG			6.83	7.08
CCAUUUCAGUAAGGAUAUAUAAACAUGACGAUACAUGAGGAUCACCCAUGUGUAGAAGGUACUAAUACAUAUAAUACAAUGCUC			19.2	15.7
CCCAAACUUGGGCUUGGCGGUGCAUAGGAUAUCCUUGAACAUGAGGAUCACCCAUGUACAACUGUGGAGAAGGGUGCAGGGCCU	132	17.3		
CCCAAACUUGGGUUUGGUGGUGCAUAGGAUAUGCUUGAACAUGAGGAUCACCCAUGUACUAUUGUGCAGAAGGGUGCAUGGCAA	401	29.1		
CCCACACUUGUGAGGAUAUGGAUAGCUGCUGCUGAUUAGAAGGCACAUGAGGAUCACCCAUGUCACCCUCAUGG			278	255
